# Measurements taken from ChEMBL document CHEMBL1128216, “Rational design and synthesis of small molecule, non-oligosaccharide selectin inhibitors: (alpha-D-mannopyranosyloxy)biphenyl-substituted carboxylic acids” (J Med Chem, 1995).
# What was measured:
# E-selectin = target: T1, E-selectin (Homo sapiens, UniProt P16581); assay: In vitro inhibition of HL60 (human leukemia) cell binding to human recombinant e-selectin.; type: cell-based, HL-60
# T1 sequence (P16581 whole entry): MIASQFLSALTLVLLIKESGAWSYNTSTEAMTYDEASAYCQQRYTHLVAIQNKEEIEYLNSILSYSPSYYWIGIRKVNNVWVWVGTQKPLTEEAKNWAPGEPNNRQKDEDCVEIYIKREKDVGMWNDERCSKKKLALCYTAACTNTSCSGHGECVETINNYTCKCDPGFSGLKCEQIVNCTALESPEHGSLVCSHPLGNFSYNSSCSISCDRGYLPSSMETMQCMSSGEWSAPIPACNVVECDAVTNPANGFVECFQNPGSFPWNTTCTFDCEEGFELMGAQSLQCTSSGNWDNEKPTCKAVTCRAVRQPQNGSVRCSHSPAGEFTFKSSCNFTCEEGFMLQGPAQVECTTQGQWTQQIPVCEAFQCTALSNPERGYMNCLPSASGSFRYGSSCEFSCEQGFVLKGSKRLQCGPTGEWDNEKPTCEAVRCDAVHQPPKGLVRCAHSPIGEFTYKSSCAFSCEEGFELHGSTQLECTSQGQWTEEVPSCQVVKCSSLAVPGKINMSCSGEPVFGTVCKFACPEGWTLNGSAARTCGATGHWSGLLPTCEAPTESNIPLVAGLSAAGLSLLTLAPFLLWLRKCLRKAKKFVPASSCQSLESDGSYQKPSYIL
# Method in brief: (§1)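 Human E-selectin (lectin, EGF and two complement repeats) fused to mouse IgG was captured on anti-mouse IgG magnetic beads overnight at 4 °C. Wells were pre-blocked with 3% BSA/PBS. Compound in PBS was mixed with calcein-labelled HL60 cells (10⁷/mL, RPMI 1640 + 10% FCS) and beads (4 × 10⁶/mL) for 10 min at room temperature. Unbound cells were removed magnetically with two PBS washes, and bound cells were lysed in 1% NP40.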
# L-selectin = target: T2, L-selectin (Mus musculus, UniProt P18337); assay: In vitro inhibitory activity against sialyl Lewis X expressing HL60 cell binding Selectin L; type: cell-based, HL-60
# T2 sequence (P18337 whole entry): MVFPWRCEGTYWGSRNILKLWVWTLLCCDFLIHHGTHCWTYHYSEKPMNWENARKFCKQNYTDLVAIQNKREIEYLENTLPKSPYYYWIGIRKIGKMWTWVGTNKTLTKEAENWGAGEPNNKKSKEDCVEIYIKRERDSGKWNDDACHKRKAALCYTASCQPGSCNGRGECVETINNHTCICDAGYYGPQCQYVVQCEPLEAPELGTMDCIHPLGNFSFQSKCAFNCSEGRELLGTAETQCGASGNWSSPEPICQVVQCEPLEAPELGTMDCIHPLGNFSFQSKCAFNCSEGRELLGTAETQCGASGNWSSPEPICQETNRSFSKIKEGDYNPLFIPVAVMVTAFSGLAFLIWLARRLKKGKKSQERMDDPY
# P-selectin = target: T3, P-selectin (Homo sapiens, UniProt P16109); assay: In vitro inhibitory activity against sialyl Lewis X expressing HL60 cell binding Selectin P; type: cell-based, HL-60
# T3 sequence (P16109 whole entry): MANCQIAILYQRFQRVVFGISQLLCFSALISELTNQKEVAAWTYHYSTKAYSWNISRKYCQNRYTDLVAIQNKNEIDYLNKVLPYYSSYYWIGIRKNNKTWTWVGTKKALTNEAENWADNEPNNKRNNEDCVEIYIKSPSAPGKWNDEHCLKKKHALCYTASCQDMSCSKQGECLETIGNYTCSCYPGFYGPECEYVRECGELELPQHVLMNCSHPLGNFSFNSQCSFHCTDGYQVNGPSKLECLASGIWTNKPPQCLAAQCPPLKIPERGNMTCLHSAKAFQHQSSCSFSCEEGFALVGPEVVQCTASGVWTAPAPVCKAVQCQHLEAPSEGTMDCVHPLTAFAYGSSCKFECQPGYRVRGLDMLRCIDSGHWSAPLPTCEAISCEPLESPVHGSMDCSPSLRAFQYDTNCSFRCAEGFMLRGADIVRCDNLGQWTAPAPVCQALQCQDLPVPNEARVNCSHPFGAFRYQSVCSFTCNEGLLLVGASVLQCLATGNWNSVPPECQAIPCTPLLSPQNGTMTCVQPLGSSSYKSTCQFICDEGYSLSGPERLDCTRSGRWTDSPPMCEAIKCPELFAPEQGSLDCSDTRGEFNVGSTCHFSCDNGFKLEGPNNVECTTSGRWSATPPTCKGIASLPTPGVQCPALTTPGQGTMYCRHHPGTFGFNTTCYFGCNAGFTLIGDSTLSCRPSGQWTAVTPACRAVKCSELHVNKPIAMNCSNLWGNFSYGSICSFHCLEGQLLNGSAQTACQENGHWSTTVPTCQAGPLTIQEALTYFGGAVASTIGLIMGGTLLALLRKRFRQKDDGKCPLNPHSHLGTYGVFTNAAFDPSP
# [1] = target: T4, E-selectin (Homo sapiens) (UniProt P16581); assay: In vitro inhibitory activity against sialyl Lewis X expressing HL60 cell binding to recombinant human E-selectin at 1 mM concentration; type: cell-based; settings: HL-60; method in brief: as §1
# T4 sequence (whole entry): T1 sequence (P16581 whole entry)
# [2] = target: T5, P-selectin (Homo sapiens) (UniProt P16109); assay: In vitro inhibitory activity against sialyl Lewis X expressing HL60 cell binding Selectin P at 20 mM concentration; type: cell-based; settings: HL-60
# T5 sequence (whole entry): T3 sequence (P16109 whole entry)
# [3] = target: T6, L-selectin (Mus musculus) (UniProt P18337); assay: In vitro inhibitory activity against sialyl Lewis X expressing HL60 cell binding Selectin L at 6 mM concentration; type: cell-based; settings: HL-60
# T6 sequence (whole entry): T2 sequence (P18337 whole entry)
# [4] = target: T4, E-selectin (Homo sapiens); assay: In vitro inhibitory activity against sialyl Lewis X expressing HL60 cell binding to recombinant human E-selectin at 16.3 mM concentration; type: cell-based; settings: HL-60; method in brief: as §1
# [5] = target: T4, E-selectin (Homo sapiens); assay: In vitro inhibitory activity against sialyl Lewis X expressing HL60 cell binding to recombinant human E-selectin at 6 mM concentration; type: cell-based; settings: HL-60; method in brief: as §1
# [6] = target: T4, E-selectin (Homo sapiens); assay: In vitro inhibitory activity against sialyl Lewis X expressing HL60 cell binding to recombinant human E-selectin at 128 mM concentration; type: cell-based; settings: HL-60; 18 mM; in the assay text read “18 mM” for “128 mM”; method in brief: as §1
# [7] = target: T5, P-selectin (Homo sapiens); assay: In vitro inhibitory activity against sialyl Lewis X expressing HL60 cell binding Selectin P at 23 mM concentration; type: cell-based; settings: HL-60
# [8] = target: T4, E-selectin (Homo sapiens); assay: In vitro inhibitory activity against sialyl Lewis X expressing HL60 cell binding to recombinant human E-selectin at 20 mM concentration; type: cell-based; settings: HL-60; method in brief: as §1
# [9] = target: T6, L-selectin (Mus musculus); assay: In vitro inhibitory activity against sialyl Lewis X expressing HL60 cell binding to Selectin L at 8 mM concentration; type: cell-based; settings: HL-60
# [10] = target: T6, L-selectin (Mus musculus); assay: In vitro inhibitory activity against sialyl Lewis X expressing HL60 cell binding to Selectin L at 6 mM concentration; type: cell-based; settings: HL-60
# [11] = target: T6, L-selectin (Mus musculus); assay: In vitro inhibitory activity against sialyl Lewis X expressing HL60 cell binding to Selectin L at 5 mM concentration; type: cell-based; settings: HL-60
# [12] = target: T6, L-selectin (Mus musculus); assay: In vitro inhibitory activity against sialyl Lewis X expressing HL60 cell binding to Selectin L at 7 mM concentration; type: cell-based; settings: HL-60
# [13] = target: T4, E-selectin (Homo sapiens); assay: In vitro inhibitory activity against sialyl Lewis X expressing HL60 cell binding to recombinant human E-selectin at 40 mM concentration; type: cell-based; settings: HL-60; method in brief: as §1
# [14] = target: T5, P-selectin (Homo sapiens); assay: In vitro inhibitory activity against sialyl Lewis X expressing HL60 cell binding Selectin P at 4 mM concentration; type: cell-based; settings: HL-60
# [15] = target: T6, L-selectin (Mus musculus); assay: In vitro inhibitory activity against sialyl Lewis X expressing HL60 cell binding Selectin L at 1 mM concentration; type: cell-based; settings: HL-60
# [16] = target: T6, L-selectin (Mus musculus); assay: In vitro inhibitory activity against sialyl Lewis X expressing HL60 cell binding to L-selectin at 6 mM concentration; type: cell-based; settings: HL-60
smiles,measurement,setting,value
O=C(O)Cc1cccc(-c2ccccc2O[C@H]2O[C@H](CO)[C@@H](O)[C@@H](O)[C@@H]2O)c1,IC50,E-selectin,2 mM
same,IC50,L-selectin,1 mM
same,IC50,P-selectin,2.6 mM
CC(=O)N[C@H]1[C@H]([C@H](O)[C@H](O)CO)O[C@@](O[C@H]2[C@@H](O)[C@@H](CO)O[C@@H](O[C@@H]([C@H](O[C@@H]3O[C@@H](C)[C@@H](O)[C@@H](O)[C@@H]3O)[C@H](C=O)NC(C)=O)[C@H](O)CO)[C@@H]2O)(C(=O)O)C[C@@H]1O [SIALYL LEWIS X],IC50,E-selectin,3 mM
same,IC50,L-selectin,2 mM
same,IC50,P-selectin,2 mM
O=C(N[C@H](Cc1ccccc1)C(=O)O)c1cccc(-c2ccccc2O[C@H]2O[C@H](CO)[C@@H](O)[C@@H](O)[C@@H]2O)c1,inhibition,[1],14%
same,inhibition,[2],5%
same,inhibition,[3],0%
O=C(O)CC(NC(=O)c1ccc(-c2ccccc2O[C@H]2O[C@H](CO)[C@@H](O)[C@@H](O)[C@@H]2O)cc1)C(=O)O (some centres not stated),inhibition,[4],0%
same,IC50,L-selectin,5 mM
same,IC50,P-selectin,2 mM
O=C(O)C(=O)Nc1cccc(-c2ccccc2O[C@H]2O[C@H](CO)[C@@H](O)[C@@H](O)[C@@H]2O)c1,inhibition,[5],0%
O=C(O)CNC(=O)c1cccc(-c2ccccc2O[C@H]2O[C@H](CO)[C@@H](O)[C@@H](O)[C@@H]2O)c1,inhibition,[6],0%
same,inhibition,[7],25%
same,inhibition,[3],0%
Cc1c(OCC(=O)O)cccc1-c1ccccc1O[C@H]1O[C@H](CO)[C@@H](O)[C@@H](O)[C@@H]1O,inhibition,[8],0%
same,inhibition,[2],0%
same,inhibition,[9],0%
O=S(=O)(O)CCc1cccc(-c2ccccc2O[C@H]2O[C@H](CO)[C@@H](O)[C@@H](O)[C@@H]2O)c1,IC50,E-selectin,20 mM
O=C(O)Cc1ccc(-c2ccccc2O[C@H]2O[C@H](CO)[C@@H](O)[C@@H](O)[C@@H]2O)cc1,IC50,E-selectin,2.6 mM
same,inhibition,[2],0%
same,inhibition,[10],0%
O=C(O)CC[C@H](NC(=O)c1cccc(-c2ccccc2O[C@H]2O[C@H](CO)[C@@H](O)[C@@H](O)[C@@H]2O)c1)C(=O)O,IC50,E-selectin,15.8 mM
same,inhibition,[11],15%
N#CCc1cccc(-c2ccccc2O[C@H]2O[C@H](CO)[C@@H](O)[C@@H](O)[C@@H]2O)c1,IC50,E-selectin,7 mM
same,inhibition,[7],40%
same,IC50,L-selectin,1.5 mM
O=C(O)COc1cccc(-c2ccccc2O[C@H]2O[C@H](CO)[C@@H](O)[C@@H](O)[C@@H]2O)c1,IC50,E-selectin,4.9 mM
same,IC50,L-selectin,17 mM
same,IC50,P-selectin,4.9 mM
O=C(O)c1ccc(-c2ccccc2O[C@H]2O[C@H](CO)[C@@H](O)[C@@H](O)[C@@H]2O)cc1,IC50,E-selectin,14.6 mM
same,inhibition,[2],0%
same,inhibition,[12],0%
CC(C(=O)O)c1cccc(-c2ccccc2O[C@H]2O[C@H](CO)[C@@H](O)[C@@H](O)[C@@H]2O)c1 (stereo in doubt; 9r) [listing 1 of 2 here],inhibition,[13],0%
same,inhibition,[10],40%
Cc1cc(-c2ccccc2O[C@H]2O[C@H](CO)[C@@H](O)[C@@H](O)[C@@H]2O)cc(C)c1OCC(=O)O,IC50,E-selectin,8 mM
same,inhibition,[12],0%
same,IC50,P-selectin,6.9 mM
Cc1ccc(OCC(=O)O)cc1-c1ccccc1O[C@H]1O[C@H](CO)[C@@H](O)[C@@H](O)[C@@H]1O,IC50,E-selectin,20.2 mM
same,IC50,P-selectin,12 mM
O=C(NC(Cc1ccccc1)C(=O)O)c1ccc(-c2ccccc2O[C@H]2O[C@H](CO)[C@@H](O)[C@@H](O)[C@@H]2O)cc1 (some centres not stated),IC50,E-selectin,11.5 mM
CC(C(=O)O)c1cccc(-c2ccccc2O[C@H]2O[C@H](CO)[C@@H](O)[C@@H](O)[C@@H]2O)c1 (stereo in doubt; 9s),IC50,E-selectin,20 mM
CC(C(=O)O)c1cccc(-c2ccccc2O[C@H]2O[C@H](CO)[C@@H](O)[C@@H](O)[C@@H]2O)c1 (stereo in doubt; 9r) [listing 2 of 2 here],IC50,P-selectin,20 mM
O=C(O)CNC(=O)c1ccc(-c2ccccc2O[C@H]2O[C@H](CO)[C@@H](O)[C@@H](O)[C@@H]2O)cc1,IC50,E-selectin,4.6 mM
same,inhibition,[2],0%
same,inhibition,[10],0%
CCOP(=O)(O)CCCc1cccc(-c2ccccc2O[C@H]2O[C@H](CO)[C@@H](O)[C@@H](O)[C@@H]2O)c1,IC50,E-selectin,34.4 mM
same,IC50,P-selectin,12.4 mM
O=C(O)CCC(NC(=O)c1ccc(-c2ccccc2O[C@H]2O[C@H](CO)[C@@H](O)[C@@H](O)[C@@H]2O)cc1)C(=O)O (some centres not stated),IC50,E-selectin,32 mM
same,inhibition,[14],35%
same,inhibition,[15],0%
O=C(O)COc1ccc(-c2ccccc2O[C@H]2O[C@H](CO)[C@@H](O)[C@@H](O)[C@@H]2O)cc1,IC50,E-selectin,6.1 mM
same,inhibition,[16],20%
same,IC50,P-selectin,20 mM
OC[C@H]1O[C@H](Oc2ccccc2-c2cccc(Cc3nnn[nH]3)c2)[C@@H](O)[C@H](O)[C@@H]1O,inhibition,[13],17%
O=C(N[C@@H](Cc1ccccc1)C(=O)O)c1ccc(-c2ccccc2O[C@H]2O[C@H](CO)[C@@H](O)[C@@H](O)[C@@H]2O)cc1,IC50,E-selectin,3.8 mM
same,inhibition,[2],0%
same,inhibition,[11],0%
O=C(O)CCNC(=O)c1ccc(-c2ccccc2O[C@H]2O[C@H](CO)[C@@H](O)[C@@H](O)[C@@H]2O)cc1,IC50,E-selectin,36 mM
same,inhibition,[15],0%
Cc1ccc(O[C@H]2O[C@H](CO)[C@@H](O)[C@@H](O)[C@@H]2O)c(-c2cccc(OCC(=O)O)c2)c1,IC50,E-selectin,14 mM
